Structures are written as SMILES. Activity calls are given as the source filed them.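 Rule for the calls, unless noted: active = inhibition of the reporter signal at or above 50%; inactive = inhibition below 50%.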

Assay [1] in a line: inhibitors of TNFa-induced NFkB p65 translocation, primary screen, imaging, HUVEC, MLSMR starter and 10KST1 sets (AID 438;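 active = inhibition above 20% together with a positive visual image hit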;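 note: compound added about 3h40 before a 20 min TNFalpha stimulation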;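 for inhibition: signal is the nuclear over cytoplasmic p65 intensity ratio per well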). Particulars: HUVEC TNFa-induced p65 nuclear translocation; cell count: measured here: nuclei count (cytotoxicity indicator), at 2.08 µM; inhibition: at 2 µM, stronger effect = higher value, 0% TNFa-plus-vehicle, 100% no-TNFa wells.
Assay [2] can be described thus: reduction of polyQ htt aggregates in cells – imaging, exon1htt(103Q)mCFP cells, high-content imaging, primary screen (AID 483;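 active = visual image review flags a hit and inhibition of aggregation exceeds 20%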;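 note: compound exposure lasted 3 days before fixation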;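 for nuclei count: percent of the per-plate median nuclei count of sample wells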). Particulars: exon1htt(103Q)mCFP cell line, aggregate imaging, at 2 µM; inhibition of aggregation: stronger effect = higher value; nuclei count: measured here: cell count, toxicity.
Assay [3] is described as follows: endothelial E-selectin expression blockers – imaging, HUVEC, immunofluorescence, MLSMR starter and 10KST1 sets, primary screen (AID 487;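 active = visually confirmed hit in the image check and inhibition above 20%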;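 for inhibition: signal is fraction of cell area covered by stained E-selectin grains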;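 for nuclei count: 100% = median nuclei count of all wells on the same plate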). Conditions: HUVEC TNFalpha-induced E-selectin immunofluorescence imaging, at 2 µM; inhibition: stronger effect = higher value; nuclei count: measured here: cell number, toxicity.
For assay [4], the target named is Voltage-gated potassium channel subunit beta-2 (Rattus norvegicus) (UniProt P62483). The experiment in a line: inhibitors of rat Kvbeta2 reductase activity – biochemical, NADPH fluorescence, primary screen (AID 622;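 active = fluorescence slope higher than the sample average by over 3 SD, cut at about -0.22 in these data, passing the limit was not always enough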;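 note: slope of raw intensity against log time taken from 70 to 1610 s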). Conditions: recombinant KvBeta, 4-cyanobenzaldehyde reduction, at 10 µM, stronger effect = higher value.
Sequence of Voltage-gated potassium channel subunit beta-2 (Rattus norvegicus) (P62483 whole entry, looked up): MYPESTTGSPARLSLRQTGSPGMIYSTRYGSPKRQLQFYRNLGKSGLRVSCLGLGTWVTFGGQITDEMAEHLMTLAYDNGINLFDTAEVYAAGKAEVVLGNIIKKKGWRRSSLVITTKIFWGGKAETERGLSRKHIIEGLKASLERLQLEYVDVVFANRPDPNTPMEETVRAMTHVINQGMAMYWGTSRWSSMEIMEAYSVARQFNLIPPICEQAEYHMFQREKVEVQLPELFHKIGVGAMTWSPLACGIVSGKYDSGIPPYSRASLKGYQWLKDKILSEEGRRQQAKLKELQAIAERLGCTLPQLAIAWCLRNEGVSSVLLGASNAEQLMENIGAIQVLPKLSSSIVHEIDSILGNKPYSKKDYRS
Assay [5] has the same target. Put plainly: enhancers of rat Kvbeta2 NADPH turnover – biochemical, NADPH fluorescence, primary screen (AID 623;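 active = NADPH fluorescence slope more negative than the mean of all samples by about 3 SD, 99.7% confidence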;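 note: fluorescence intensity change per second fitted from 20 to 320 s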). Particulars: Recombinant KvBeta, NADPH fluorescence decrease slope, 10 min; at 10 µM; stronger effect = lower value.
Assay [6] deals with Muscarinic acetylcholine receptor M4 (Homo sapiens) (UniProt P08173). Put plainly: M4-linked GIRK flux change, two-sided – cell-based, HEK293 M4/GIRK, thallium flux, BTC-AM, M4 allosteric agonist project, primary screen (AID 625;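 active = fluorescence slope after compound addition differing from the mean of all tested samples at 99.7% confidence, mostly higher but some lower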;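 note: thallium influx through GIRK channels coupled to M4 in HEK293 cells with BTC-AM dye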). Conditions: at 10 µM, actives lie on both sides. The method, boiled down:
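Material – HEK293 cells with M4 receptor and GIRK channels · Buffer or medium – pH 7.3 thallium assay buffer · Doses – one dose, 10 µM final · Timing – cells overnight at 37 °C, BTC-AM loading 1 h, reads 2 min total · Measured by – kinetic fluorescence with BTC-AM dye · Controls – carbachol and DMSO controls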

A short description of assay [7]: blockers of RIG-like receptor reporter activation – cell-based, Sendai virus stimulus, luciferase, 10K MLSCN set, TLR/RLR signaling modifier project, primary screen (AID 602276;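 active = inhibition at or above 50% at 10 µM; inactive = inhibition below 50%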;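 note: firefly luciferase from ISG56 promoter only with Renilla not read in this screen; 0% = Sendai virus plus DMSO and 100% = medium plus DMSO without virus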). Conditions: HEK293 RL24 IRF3 luciferase reporter, at 10 µM, stronger effect = higher value.
A short description of assay [8]: TLR3 IRF3 reporter activation blockers – cell-based, poly I:C stimulus, luciferase, 10K MLSCN set, primary screen (AID 602277). Conditions: HEK293-TLR3 RL24 IRF3 luciferase reporter, at 10 µM, stronger effect = higher value.

Sequence of Muscarinic acetylcholine receptor M4 (Homo sapiens) (P08173 whole entry, looked up): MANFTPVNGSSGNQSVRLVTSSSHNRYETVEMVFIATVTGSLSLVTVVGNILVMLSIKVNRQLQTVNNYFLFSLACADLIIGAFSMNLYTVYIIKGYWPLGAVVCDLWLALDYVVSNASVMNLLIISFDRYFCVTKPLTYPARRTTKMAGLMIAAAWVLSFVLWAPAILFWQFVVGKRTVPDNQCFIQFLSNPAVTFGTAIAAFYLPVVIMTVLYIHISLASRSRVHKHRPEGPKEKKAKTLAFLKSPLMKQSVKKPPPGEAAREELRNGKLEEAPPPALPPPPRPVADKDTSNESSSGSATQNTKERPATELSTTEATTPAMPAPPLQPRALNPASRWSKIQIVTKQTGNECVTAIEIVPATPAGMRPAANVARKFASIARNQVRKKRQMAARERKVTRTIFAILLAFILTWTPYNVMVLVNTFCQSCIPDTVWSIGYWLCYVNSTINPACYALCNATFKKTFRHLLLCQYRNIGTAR

On to `Nc1nc(CN2CCN(Cc3ccc4c(c3)OCO4)CC2)nc(Nc2ccccc2)n1`, for which the cell count in assay [1] was found to be 652. Besides, the inhibition in assay [1] is 6.8% (inactive); in assay [3], -9.3% (inactive); in assay [7] it was 10.9% (inactive); in assay [8] it was 22.6% (inactive). Further, the inhibition of aggregation in assay [2] was -1.8% (inactive). In addition, the values for the nuclei count in assay [2] and in assay [3] were 116% and 115%, respectively. Also, the values for the fluorescence slope in assay [4] and in assay [6] were -0.578 (inactive) and 0.00565 (inactive), respectively. The NADPH fluorescence slope in assay [5] is -4.8e-05 (inactive).
Consider `CCOc1ccccc1Nc1ncnc2ccccc12`, for which, in assay [1], the cell count is 394. The inhibition was 9.3% (inactive) in assay [1], -40.8% (inactive) in assay [3], 5.79% (inactive) in assay [7] and -12% (inactive) in assay [8]. In assay [2], the inhibition of aggregation was 8% (inactive). Also, the nuclei count in assay [2] is 93.2%; in assay [3], 120%. For the same compound, the fluorescence slope in assay [4] was -0.548 (inactive); in assay [6], 0.00457 (inactive). Besides, the NADPH fluorescence slope in assay [5] is -1.6e-05 (inactive).
As for `CC(=O)Nc1ccc(S(=O)(=O)N2CCN(Cc3ccncc3)CC2)cc1`, in assay [1], the cell count turned out to be 679. Besides, the inhibition is -5.8% (inactive) in assay [1], -26.1% (inactive) in assay [3], 18.9% (inactive) in assay [7] and 16.4% (inactive) in assay [8]. The inhibition of aggregation in assay [2] was -14% (inactive). The nuclei count in assay [2] worked out at 123%; in assay [3], 126%. Besides, the values for the fluorescence slope in assay [4] and in assay [6] were -0.451 (inactive) and 0.00451 (inactive), respectively. Besides, in assay [5], the NADPH fluorescence slope is -3.2e-05 (inactive).
With `COC(=O)c1c(NC(=O)C2CC=CCC2C(=O)O)sc(C(N)=O)c1C` (stereo not drawn), the cell count in assay [1] stood at 654. For the same compound, the inhibition in assay [1] was -2.4% (inactive); in assay [3], -10.1% (inactive); in assay [7] it was 0.24% (inactive); in assay [8], 11% (inactive). Also, the inhibition of aggregation in assay [2] is 7.8% (inactive). Besides, the nuclei count was determined as 96.4% in assay [2] and 113% in assay [3]. For the same compound, the fluorescence slope in assay [4] was -0.495 (inactive); in assay [6], 0.00475 (inactive). Also, the NADPH fluorescence slope in assay [5] is -4.4e-05 (inactive).
With `COC(=O)C(C)Oc1ccc2c3c(c(=O)oc2c1)CCCCC3` (stereo not drawn), in assay [1], the cell count stood at 648. Further, the inhibition in assay [1] is -7.8% (inactive); in assay [3] it was -170% (inactive); in assay [7], 9.54% (inactive); in assay [8], 12.4% (inactive). Also, in assay [2], the inhibition of aggregation was -24.4% (inactive). Moreover, the values for the nuclei count in assay [2] and in assay [3] were 106% and 103%, respectively. Besides, the fluorescence slope in assay [4] was -0.496 (inactive); in assay [6], 0.00349 (inactive). Further, the NADPH fluorescence slope in assay [5] was -1.7e-05 (inactive).
For `Cc1cccc(N2CCN(C(=O)c3cc4c(=O)[nH]c5ccccc5c4n3C)CC2)c1C`, in assay [1], the cell count was 228. Also, the inhibition in assay [1] was 5.8% (inactive); in assay [3], -26.1% (inactive); in assay [7], 9.93% (inactive); in assay [8], -17.5% (inactive). Moreover, in assay [2], the inhibition of aggregation is 5.3% (inactive). The nuclei count in assay [2] was 85.4%; in assay [3], 106%. Further, the fluorescence slope in assay [4] was -0.529 (inactive); in assay [6], 0.00424 (inactive). Besides, in assay [5], the NADPH fluorescence slope was -2.8e-05 (inactive).
With `O=C(Nc1nc2ccc(S(=O)(=O)N3CCCC3)cc2s1)C1CCCO1` (stereo not drawn), in assay [1], the cell count was found to be 504. Besides, the inhibition is -12.6% (inactive) in assay [1], 28.1% (inactive) in assay [3], 14.9% (inactive) in assay [7] and 15.2% (inactive) in assay [8]. For the same compound, the inhibition of aggregation in assay [2] was -7.9% (inactive). The nuclei count in assay [2] came out at 55.6%; in assay [3], 93.1%. The fluorescence slope was -0.455 (inactive) in assay [4] and 0.00425 (inactive) in assay [6]. The NADPH fluorescence slope in assay [5] was -4.6e-05 (inactive).
Turning to `C=C(c1ccc(O)cc1)c1ccc(O)cc1`, the cell count in assay [1] amounted to 447. Besides, the inhibition is -0.5% (inactive) in assay [1], -75% (inactive) in assay [3], 13.9% (inactive) in assay [7] and 16.6% (inactive) in assay [8]. Further, the inhibition of aggregation in assay [2] was -1.6% (inactive). Further, the nuclei count in assay [2] was found to be 123%; in assay [3], 205%. Moreover, the fluorescence slope was -0.37 (inactive) in assay [4] and 0.00598 (inactive) in assay [6]. Moreover, the NADPH fluorescence slope in assay [5] was 1.7e-05 (inactive).
Turning to `Cc1onc(-c2ccccc2)c1C(=O)Nc1ccnn1C1CCCCC1`, the cell count in assay [1] was 387. For the same compound, the inhibition in assay [1] is 1.4% (inactive); in assay [3], 8.4% (inactive); in assay [7], 9.16% (inactive); in assay [8] it was 18.3% (inactive). In addition, the inhibition of aggregation in assay [2] was 0.6% (inactive). Also, the results for the nuclei count in assay [2] and in assay [3] were 94.4% and 81.7%, respectively. Moreover, the fluorescence slope in assay [4] is -0.367 (inactive); in assay [6], 0.00689 (inactive). In assay [5], the NADPH fluorescence slope was -8.4e-05 (inactive).
`CC1(c2ccc(OC(F)F)cc2)NC(=O)N(CC(=O)Nc2ccc3c(c2)OCO3)C1=O` (stereo not drawn): the cell count in assay [1] came to 404. The inhibition was -6.6% (inactive) in assay [1], -7.1% (inactive) in assay [3], -3.26% (inactive) in assay [7] and 2.25% (inactive) in assay [8]. The inhibition of aggregation in assay [2] is -11.2% (inactive). In addition, the nuclei count in assay [2] was 109%; in assay [3] it was 107%. The values for the fluorescence slope in assay [4] and in assay [6] were -0.576 (inactive) and 0.00647 (inactive), respectively. For the same compound, in assay [5], the NADPH fluorescence slope is -6.3e-05 (inactive).
Consider `O=S(=O)(c1ccc(OCC(O)CN2CCN(c3ccccc3)CC2)cc1)N1CCOCC1` (stereo not drawn), for which the cell count in assay [1] stood at 603. The inhibition is -34.9% (inactive) in assay [1], -19.7% (inactive) in assay [3], 13.5% (inactive) in assay [7] and -5.1% (inactive) in assay [8]. Further, the inhibition of aggregation in assay [2] was -19.9% (inactive). For the same compound, the nuclei count in assay [2] was determined as 104%; in assay [3], 108%. The fluorescence slope is -0.214 (inactive) in assay [4] and 0.00626 (inactive) in assay [6]. Moreover, the NADPH fluorescence slope in assay [5] is -1.7e-05 (inactive).
On to `CCCCc1c(O)nc(SCC(=O)c2ccccc2)[nH]c1=O`, for which, in assay [1], the cell count was 375. Also, the inhibition in assay [1] was 1.7% (inactive); in assay [3], 21.3% (inactive); in assay [7], 14.2% (inactive); in assay [8] it was 11.2% (inactive). In addition, the inhibition of aggregation in assay [2] was 10.7% (inactive). The nuclei count worked out at 90.4% in assay [2] and 95.1% in assay [3]. Also, the fluorescence slope in assay [4] was -0.561 (inactive); in assay [6], 0.00359 (inactive). Further, in assay [5], the NADPH fluorescence slope is -8.5e-05 (inactive).
Regarding `COc1ccc(-c2coc3c(CN4CCCCC4)c(O)c(CN4CCCCC4)c(O)c3c2=O)cc1`, the cell count in assay [1] was determined as 367. The inhibition is -17% (inactive) in assay [1], -63.6% (inactive) in assay [3], 5.54% (inactive) in assay [7] and 32.3% (inactive) in assay [8]. Besides, in assay [2], the inhibition of aggregation is 8.6% (inactive). Moreover, the values for the nuclei count in assay [2] and in assay [3] were 85.4% and 103%, respectively. Besides, the values for the fluorescence slope in assay [4] and in assay [6] were -0.566 (inactive) and 0.00504 (inactive), respectively. Besides, in assay [5], the NADPH fluorescence slope was -2.2e-05 (inactive).
